This note sets out measurements from ChEMBL document CHEMBL1133857, “Beta 3 agonists. Part 1: evolution from inception to BMS-194449” (Bioorg Med Chem Lett, 2001).

The target in assay [1] is Beta-2 adrenergic receptor and beta-3 adrenergic receptor (Homo sapiens) (UniProt P07550+P13945). The assay is described as follows: Selectivity as the ratio of Ki of beta-2 adrenergic receptor to the Ki of beta-3 adrenergic receptor. In kind it is protein assay. The method in brief: (§1)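 Ki at human β1, β2 and β3 adrenergic receptors measured by binding to membranes prepared from CHO cells transfected with each human receptor. Selectivity is expressed as the ratio of β1 or β2 Ki to β3 Ki.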

In assay [2] the target is Beta-1 adrenergic receptor (Cavia porcellus) (UniProt B0FL73). Put plainly: Intrinsic activity as the acceleration in contraction of spontaneously beating guinea pig atria relative to that induced by isoproterenol. The assay is classed as functional.
Beta-1 adrenergic receptor (Cavia porcellus), sequence (B0FL73 1-467): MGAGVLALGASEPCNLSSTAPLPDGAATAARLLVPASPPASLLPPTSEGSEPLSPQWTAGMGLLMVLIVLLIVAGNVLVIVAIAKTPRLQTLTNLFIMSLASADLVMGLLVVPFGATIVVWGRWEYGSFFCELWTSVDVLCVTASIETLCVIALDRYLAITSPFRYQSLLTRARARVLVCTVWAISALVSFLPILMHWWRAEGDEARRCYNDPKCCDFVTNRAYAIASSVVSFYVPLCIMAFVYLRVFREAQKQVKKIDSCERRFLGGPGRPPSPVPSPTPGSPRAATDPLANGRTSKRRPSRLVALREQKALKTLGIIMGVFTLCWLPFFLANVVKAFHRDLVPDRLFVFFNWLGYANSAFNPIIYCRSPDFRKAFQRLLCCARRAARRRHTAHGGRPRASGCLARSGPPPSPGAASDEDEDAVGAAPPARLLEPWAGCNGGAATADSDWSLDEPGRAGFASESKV
Assay [3] deals with T1, Beta-3 adrenergic receptor (Homo sapiens, UniProt P13945). Put plainly: Binding affinity against CHO cells transfected with human beta-3 adrenergic receptor in the presence of [125I]iodocyanopindolol. In kind it is cell-based. A digest of the protocol: as §1
Target sequence in this assay (P13945 whole entry): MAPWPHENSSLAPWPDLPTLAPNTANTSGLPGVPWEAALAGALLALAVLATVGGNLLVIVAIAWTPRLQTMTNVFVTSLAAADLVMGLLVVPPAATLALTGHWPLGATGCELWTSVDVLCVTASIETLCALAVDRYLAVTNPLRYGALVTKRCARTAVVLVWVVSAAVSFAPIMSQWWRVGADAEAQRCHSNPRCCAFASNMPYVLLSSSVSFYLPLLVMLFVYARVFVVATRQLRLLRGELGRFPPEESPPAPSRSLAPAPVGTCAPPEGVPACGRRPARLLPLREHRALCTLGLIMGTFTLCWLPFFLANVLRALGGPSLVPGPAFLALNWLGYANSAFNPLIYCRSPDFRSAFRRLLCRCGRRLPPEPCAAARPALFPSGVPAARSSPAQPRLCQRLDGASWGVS
In assay [4] the target is T1, Beta-3 adrenergic receptor. The assay is described as follows: Human beta-3 adrenergic receptor agonist activity by measurement of cAMP accumulation levels in CHO membranes expressing human beta-3 receptor. The assay is classed as functional, cell membranes. The method in brief: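 β3 intrinsic activity (% activation) measured in membranes from CHO cells transfected with human β3 adrenergic receptor.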
On the technique in general: cAMP levels reflect the balance of adenylyl cyclase and phosphodiesterase activity.
Target sequence in this assay (P13945 whole entry, looked up): as the sequence (P13945 whole entry) above

In assay [5] the target is Adrenergic receptor beta; ADRB1 & ADRB3 (Homo sapiens) (UniProt P08588+P13945). Put plainly: Selectivity measured as the ratio of Ki of Beta-1 Adrenergic receptor to the Ki of Beta-3 Adrenergic receptor. The assay is classed as protein assay. A digest of the protocol:
as §1

Adrenergic receptor beta; ADRB1 & ADRB3 (Homo sapiens), sequence (P08588 whole entry, looked up): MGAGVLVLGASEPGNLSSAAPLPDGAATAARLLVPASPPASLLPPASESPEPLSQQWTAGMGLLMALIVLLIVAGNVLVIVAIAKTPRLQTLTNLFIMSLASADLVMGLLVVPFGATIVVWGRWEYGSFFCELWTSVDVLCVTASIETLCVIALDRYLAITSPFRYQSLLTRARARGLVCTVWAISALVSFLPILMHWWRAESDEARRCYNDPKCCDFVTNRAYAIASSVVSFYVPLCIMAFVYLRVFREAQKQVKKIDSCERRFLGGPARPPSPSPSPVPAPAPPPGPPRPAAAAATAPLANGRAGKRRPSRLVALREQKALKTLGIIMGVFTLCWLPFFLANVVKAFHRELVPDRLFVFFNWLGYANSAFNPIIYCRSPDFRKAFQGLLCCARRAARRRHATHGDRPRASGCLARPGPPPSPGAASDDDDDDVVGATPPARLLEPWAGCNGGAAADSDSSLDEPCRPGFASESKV
Adrenergic receptor beta; ADRB1 & ADRB3 (Homo sapiens), sequence (P13945 whole entry, looked up): as the sequence (P13945 whole entry) above

With `CC(=O)Nc1ccc(C(NC[C@H](O)c2ccc(O)c(NS(C)(=O)=O)c2)c2ccc(NC(C)=O)cc2)cc1`, the values for the Selectivity in assay [1] and in assay [5] were 3 and 17, respectively. The Intrinsic activity in assay [2] was found to be 88%; in assay [4], 96%. Further, the Ki (as a rule, the equilibrium dissociation constant of an inhibitor or competing ligand from its target) in assay [3] came to 300 nM.
